Test results: ChEMBL document CHEMBL1156461, “Selective chemical probe inhibitor of Stat3, identified through structure-based virtual screening, induces antitumor activity” (Proc Natl Acad Sci U S A, 2007)
Activity calls are given as the source filed them. The calls are words filed in the database; no cut-off is given here.

Legend:
MDA-MB-435 [1] = assay: Induction of apoptosis in human MDA-MB-435 cells expressing active Stat3 at 30 to 100 uM after 48 hrs; format: functional, cell-based
How it was run: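 Proliferating cells were exposed to compound or 0.05% DMSO for 48 h, then detached. Percent apoptosis was quantified by annexin V binding and flow cytometry.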

NIH3T3 [2] = assay: Inhibition of v-Src mediated Stat3-independent pLucSRE luciferase […] induction in mouse NIH3T3 cells at 100 uM after 24 hrs; format: functional, cell-based
How it was run: (§1)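 NIH 3T3 fibroblasts were cotransfected with a v-Src plasmid and either the Stat3-dependent pLucTKS3 or the Stat3-independent pLucSRE reporter. At 24 h post-transfection, cells got 100 μM compound or 0.05% DMSO for another 24 h. Luciferase was read in cytosolic extracts.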

MDA-MB-231 [3] = assay: Induction of apoptosis in mock pcDNA3 transfected human MDA-MB-231 cells at 100 uM after 24 hrs; format: functional
How it was run: (§2)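 Cells were transfected with Stat3C or the Stat3 SH2 domain, mock-transfected, or left untransfected. After 24 h they received 100 μM compound or 0.05% DMSO for a further 24 h. Annexin V binding with flow cytometry gave percent apoptosis.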

NIH3T3 [4] = assay: Reduction of Bcl-xL gene expression in v-Src transfected mouse NIH3T3 cells at 100 uM after 48 hrs; format: functional, cell-based
MDA-MB-468 [5] = assay: Growth inhibition of human […] at 100 uM after 4 days by trypan blue exclusion assay; format: functional, cell-based
NIH3T3 [6] = assay: Reduction of survivin gene expression in v-Src transfected mouse NIH3T3 cells at 100 uM after 48 hrs; format: functional, cell-based
MDA-MB-435 [7] = assay: Inhibition of Stat3 activation in human MDA-MB-435 cells at 100 uM after 24 hrs; format: functional, cell-based
How it was run: (§3)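 Cells with constitutively active Stat3 were treated with compound or 0.05% DMSO (up to 24 h). Nuclear extracts were then assayed for Stat3 DNA binding by EMSA with 32P-labeled hSIE probe.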

MDA-MB-231 [8] = assay: Reduction of apoptosis in Stat3 transfected human MDA-MB-231 cells at 100 uM after 24 hrs; format: functional, cell-based
MDA-MB-231 [9] = assay: Growth inhibition of human […] at 100 uM after 4 days by trypan blue exclusion assay; format: functional, cell-based
NIH3T3 [10] = assay: Growth inhibition of mouse NIH3T3 cells expressing v-Src at 100 uM after 4 days by trypan blue exclusion assay; format: functional, cell-based
MDA-MB-435 [11] = assay: Cytotoxicity against human MDA-MB-435 cells expressing constitutively active Stat3 at >300 uM
NIH3T3 [12] = assay: Inhibition of Stat3-dependent pLucTKS3 luciferase […] induction in v-Src oncoprotein expressing mouse NIH3T3 cells co-transfected with pLucTKS3 at 100 uM after 24 hrs; format: functional, cell-based; how it was run: as §1
NIH3T3 [13] = assay: Reduction of pTyr-705 Stat3 level in v-Src expressing mouse NIH3T3 cells at 100 uM after 24 hrs; format: functional, cell-based
MDA-MB-231 [14] = assay: Reduction of cyclin D1 gene expression in human MDA-MB-231 cells at 100 uM after 48 hrs; format: functional, cell-based
MDA-MB-231 [15] = assay: Inhibition of Stat3 activation in human MDA-MB-231 cells at 100 uM after 24 hrs; format: functional, cell-based; how it was run: as §3
MDA-MB-231 [16] = assay: Reduction of survivin gene expression in human MDA-MB-231 cells at 100 uM after 48 hrs; format: functional, cell-based
MDA-MB-468 [17] = assay: Inhibition of Stat3 activation in human MDA-MB-468 cells at 100 uM after 24 hrs; format: functional, cell-based; how it was run: as §3
MDA-MB-435 [18] = assay: Growth inhibition of human MDA-MB-435 cells expressing v-Src at 100 uM after 4 days by trypan blue exclusion assay; format: functional, cell-based
NIH3T3 [19] = assay: Inhibition of Stat3 activation in v-Src expressing mouse NIH3T3 cells at 100 uM; format: functional, cell-based; conditions: TDE = time-dependent effect; how it was run: as §3
MDA-MB-231 [20] = assay: Induction of apoptosis in Stat3C transfected human MDA-MB-231 cells at 100 uM after 24 hrs; format: functional, cell-based; how it was run: as §2
MDA-MB-231 [21] = assay: Induction of apoptosis in Stat3 SH2 domain transfected human MDA-MB-231 cells at 100 uM after 24 hrs; format: functional, cell-based; how it was run: as §2
NIH3T3 [22] = assay: Growth inhibition of mouse NIH3T3 cells expressing v-Src at 100 uM for every 3 days by soft-agar colony-formation assay; format: functional, cell-based
How it was run: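 Soft-agar colony formation in six-well dishes. Compound in medium was added from 1 day after seeding and re-added every 3 days until large colonies appeared. Untreated wells served as control.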

MDA-MB-231 [23] = assay: Induction of apoptosis in human MDA-MB-231 cells at 100 uM after 24 hrs; format: functional; how it was run: as §2
MDA-MB-231 [24] = assay: Antitumor activity against human MDA-MB-231 cells expressing active Stat3 xenografted in mouse at 5 mg/kg, iv for every 3 days for 2 weeks; format: functional, organism-based; design: dose 5 mg/kg
How it was run: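 Female athymic nude mice (six weeks old) received 5 × 10^6 MDA-MB-231 cells s.c. in the left flank in PBS. Once tumors reached 3 mm diameter (5–10 days), animals were stratified to equal mean tumor size and dosed i.v. at 5 mg/kg every 2 or 3 days for 2 weeks against vehicle. Tumors were measured every 2–3 days.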

NIH3T3 [25] = assay: Reduction of cyclin D1 gene expression in v-Src transfected mouse NIH3T3 cells at 100 uM after 48 hrs; format: functional, cell-based
MDA-MB-231 [26] = assay: Reduction of Bcl-xL gene expression in human MDA-MB-231 cells at 100 uM after 48 hrs; format: functional, cell-based

For `Cc1ccc(S(=O)(=O)OCC(=O)Nc2ccc(C(=O)O)c(O)c2)cc1`, the Activity (MDA-MB-435 [1]) was “Active”, the Activity (NIH3T3 [2]) was “inactive” and the Activity (MDA-MB-231 [3]) was 50%. For the same compound, the Activity (NIH3T3 [4]) was “Active”, the Activity (MDA-MB-468 [5]) was “Active” and the Activity (NIH3T3 [6]) was “Active”. For the same compound, the Activity (MDA-MB-435 [7]) was “Active”, the Activity (MDA-MB-231 [8]) was “Active” and the Activity (MDA-MB-231 [9]) was “Active”. For the same compound, the Activity (NIH3T3 [10]) was “Active”, the Activity (MDA-MB-435 [11]) was “Toxic” and the Activity (NIH3T3 [12]) was “Dose-dependent effect”. For the same compound, the Activity (NIH3T3 [13]) was “Active”, the Activity (MDA-MB-231 [14]) was “Active” and the Activity (MDA-MB-231 [15]) was “Active”. For the same compound, the Activity (MDA-MB-231 [16]) was “Active”, the Activity (MDA-MB-468 [17]) was “Active” and the Activity (MDA-MB-435 [18]) was “Active”. The Activity (NIH3T3 [19]) was “tde”, the Activity (MDA-MB-231 [20]) was “Active” and the Activity (MDA-MB-231 [21]) was “Active”. The Activity (NIH3T3 [22]) was “Active”, the Activity (MDA-MB-231 [23]) was 50% and the Activity (MDA-MB-231 [24]) was “Active”. The Activity (NIH3T3 [25]) was “Active” and the Activity (MDA-MB-231 [26]) was “Active”.
